In data set [1] the test system is Mus musculus. As to the kind of experiment: Neurotoxicity in ip dosed albino CF-1 mouse assessed as dose required to cause motor impairment after 4 hrs by rotarod test. It is filed as toxicity, organism-based. As to conditions: in vivo. Put shortly:
(§1)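 Minimal motor impairment in male CF-1 mice by rotorod after i.p. dosing; toxic if animal falls off rotating rod 3 times within 1 min. Screen doses 30, 100, 300 mg/kg; quantitative TD50 (95% confidence interval) determined at time of peak effect.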
For orientation: In the rotarod test animals must keep their balance on a rotating rod.

Data set [2] concerns Mus musculus. Nature of the data set: Neurotoxicity in ip dosed albino CF-1 mouse assessed as dose required to cause motor impairment after 0.5 hrs by rotarod test. To be noted: in vivo. It is filed as toxicity, organism-based. Put shortly: as §1
Data set [3] concerns Mus musculus. As to the kind of experiment: Anticonvulsant activity in ip dosed albino CF-1 mouse assessed as dose required to protect against maximal electroshock-induced seizures after 4 hrs. It is filed as functional. Put shortly:
(§2)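 Male CF-1 mice (18–25 g), i.p. in 0.5% methyl cellulose at 30, 100 and 300 mg/kg; MES: 60 Hz, 50 mA, 0.2 s through tetracaine-primed corneal electrodes; protection = abolished hind limb tonic extension. Value given as minimum dose active in half or more of mice.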

The test system of data set [4] is Mus musculus. Nature of the data set: Anticonvulsant activity in ip dosed albino CF-1 mouse assessed as dose required to protect against maximal electroshock-induced seizures after 2 hrs. It is filed as functional. Put shortly: as §2
A general note: Protection in the maximal electroshock model is a classic sign of anticonvulsant action.

The subject of data set [5] is Mus musculus. As to the kind of experiment: Anticonvulsant activity in albino CF-1 mouse assessed as protection against subcutaneous metrazol-induced seizures at 300 mg/kg, ip after 4 hrs. It is filed as functional, organism-based. More on the design: dose 300 mg/kg. Put shortly: (§3)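 Male CF-1 mice, i.p. at 30, 100, 300 mg/kg in 0.5% methyl cellulose; metrazol dose convulsing 97% of animals injected s.c. in midline neck fold, mice isolated and watched 30 min; protected if no 3–5 s clonic spasm episode of limbs, jaws or vibrissae.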

The subject of data set [6] is Mus musculus. Nature of the data set: Anticonvulsant activity in albino CF-1 mouse assessed as protection against subcutaneous metrazol-induced seizures at 300 mg/kg, ip after 0.5 hrs. It is filed as functional, organism-based. More on the design: dose 300 mg/kg. Put shortly: as §3
Data set [7] deals with Mus musculus. Nature of the data set: Anticonvulsant activity in ip dosed albino CF-1 mouse assessed as dose required to protect against maximal electroshock-induced seizures after 0.5 hrs. It is filed as functional. Put shortly: as §2

The source made the active and inactive calls. The rule behind the calls is not given here.

The results in this text go back to ChEMBL document CHEMBL1667749, “Design & synthesis of N'-[substituted] pyridine-4-carbohydrazides as potential anticonvulsant agents” (Eur J Med Chem, 2011).

Turning to `O=C1NC(=O)C(c2ccccc2)(c2ccccc2)N1` [PHENYTOIN], the Activity was found to be 100 mg/kg in data set [1]; 100 mg/kg in data set [2]; 30 mg/kg in data set [3]; 30 mg/kg in data set [4]; 30 mg/kg in data set [7]. Moreover, the outcome in data set [5] and in data set [6] was inactive.
